Data on 2 compounds can be found in ChEMBL document CHEMBL4834414 (J Med Chem, 2021).

In assay [1] the target is Gamma-aminobutyric acid receptor-associated protein-like 2 (Homo sapiens) (UniProt P60520). The experiment in a line: Binding affinity to human GABARAPL2 expressed in Escherichia coli T7 by single site binding model based isothermal titration calorimetry. An outline of the steps:
(§1)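 Human Atg8-family proteins (LC3A, LC3C, GABARAP, GABARAPL1, GABARAPL2) expressed with a modified Ub tag, equilibrated in 50 mM Na2HPO4, 100 mM NaCl, 5% DMSO, pH 7.0; ligand prepared in the same buffer. ITC at 25 °C: 0.4 mM ligand titrated into 0.020 mM protein in 21 injections. Kd from a nonlinear least-squares fit to a single-site binding model.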
Background: In ITC the heat of successive injections is recorded.

Assay [2] concerns the target Gamma-aminobutyric acid receptor-associated protein (Homo sapiens) (UniProt O95166). Put plainly: Binding affinity to human GABARAP expressed in Escherichia coli T7 by single site binding model based isothermal titration calorimetry. An outline of the steps: as §1
Assay [3] deals with T1, Microtubule-associated protein 1 light chain 3 alpha (Homo sapiens, UniProt Q9H492). The experiment in a line: Binding affinity to human LC3A expressed in Escherichia coli BL21-(DE3) by single site binding model based isothermal titration calorimetry. An outline of the steps:
as §1

Assay [4] concerns the target Gamma-aminobutyric acid receptor-associated protein-like 1 (Homo sapiens) (UniProt Q9H0R8). The experiment in a line: Binding affinity to human GABARAPL1 expressed in Escherichia coli T7 by single site binding model based isothermal titration calorimetry. An outline of the steps:
as §1

The target in assay [5] is Microtubule-associated protein 1 light chain 3 gamma (Homo sapiens) (UniProt Q9BXW4). Put plainly: Binding affinity to human LC3C expressed in Escherichia coli BL21-(DE3) by single site binding model based isothermal titration calorimetry. An outline of the steps: as §1
Sequence of Microtubule-associated protein 1 light chain 3 gamma (Homo sapiens) (Q9BXW4 whole entry, the tested form may be a part): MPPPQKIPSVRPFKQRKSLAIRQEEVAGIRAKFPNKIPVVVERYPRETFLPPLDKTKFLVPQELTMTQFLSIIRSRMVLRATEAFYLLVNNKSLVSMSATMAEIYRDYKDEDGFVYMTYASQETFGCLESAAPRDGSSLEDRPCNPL
In assay [6] the target is T1, Microtubule-associated protein 1 light chain 3 alpha. Put plainly: Displacement of sGFP-p62-LIR peptide from human N-terminal SNAP-fused LC3A by time-resolved FRET assay. An outline of the steps:
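HTRF displacement: 10 nM N-terminal SNAP-LC3A labeled with terbium cryptate (donor) and 1 μM p62-LIR-sGFP (acceptor), with compound at varying concentrations in 1% DMSO. Buffer 25 mM HEPES pH 7.5, 150 mM KF, 10% glycerol, 0.1% CHAPS, 5 mM DTT. Incubated 2 h at RT; excitation 340 nm, emission read at 520 and 620 nm. IC50 with SD; Ki calculated.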

Assay [7] has the same target. The experiment in a line: Binding affinity to recombinant LC3A (unknown origin) assessed as shift of melting temperature by differential scanning fluorimetry. An outline of the steps: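 LC3A at 30 μM in HTRF buffer with 0.1% CHAPS, 2.5× SYPRO orange, 300 μM inhibitor and 1% DMSO, with a no-protein background. Heated 25.0 to 79.8 °C at 1 °C/min; excitation 490 nm, emission 570 nm. Tm taken as the first-derivative maximum; ΔTm against DMSO control. Triplicates in three independent experiments.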
For orientation: In DSF a fluorescence change marks the thermal transition of the protein.

Assay [8] shares this target. Put plainly: Binding affinity to human LC3A expressed in Escherichia coli BL21-(DE3) by isothermal titration calorimetry. An outline of the steps: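 His-tagged LC3A from E. coli BL21(DE3), TEV-cleaved and purified by IMAC, reverse IMAC and SEC into HTRF buffer (25 mM HEPES pH 7.5, 150 mM KF, 10% glycerol, 5 mM DTT), plus 0.1% CHAPS and 1% DMSO. ITC at 25 °C, stirring 75 rpm: 80 μM protein; inhibitor at 500 μM or 1 mM. Injection settings optimized per compound; dilution heats checked by blank titrations.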

The target of assay [9] is T2, Microtubule-associated protein 1 light chain 3 beta (Homo sapiens, UniProt Q9GZQ8).
Assay [10] deals with T2, Microtubule-associated protein 1 light chain 3 beta. The experiment in a line: Displacement of sGFP-p62-LIR peptide from human N-terminal SNAP-fused LC3B by time-resolved FRET assay.
The target is the same in assay [11]. Put plainly: Binding affinity to human LC3B expressed in Escherichia coli BL21-(DE3) by isothermal titration calorimetry.

The structures appear in SMILES notation. Activity calls are given as the source filed them. The calls are words filed in the database; no cut-off is given here.

Sequence of Gamma-aminobutyric acid receptor-associated protein-like 1 (Homo sapiens) (Q9H0R8 whole entry, looked up): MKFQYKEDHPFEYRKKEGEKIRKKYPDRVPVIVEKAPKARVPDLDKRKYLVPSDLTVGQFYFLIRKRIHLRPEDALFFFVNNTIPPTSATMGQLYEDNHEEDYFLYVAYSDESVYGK
Sequence of Gamma-aminobutyric acid receptor-associated protein (Homo sapiens) (O95166 whole entry): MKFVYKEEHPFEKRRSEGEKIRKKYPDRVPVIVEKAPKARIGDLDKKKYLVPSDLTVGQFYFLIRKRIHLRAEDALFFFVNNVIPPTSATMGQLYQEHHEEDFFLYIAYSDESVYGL
Sequence of Gamma-aminobutyric acid receptor-associated protein-like 2 (Homo sapiens) (P60520 whole entry): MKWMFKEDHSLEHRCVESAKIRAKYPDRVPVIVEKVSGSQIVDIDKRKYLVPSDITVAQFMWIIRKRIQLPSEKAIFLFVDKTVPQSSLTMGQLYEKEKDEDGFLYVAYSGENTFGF

For `CO[C@@H]1[C@@H](OC(N)=O)[C@@H](O)[C@H](Oc2ccc3c(O)c(NC(=O)c4ccc(O)c(CC=C(C)C)c4)c(=O)oc3c2C)OC1(C)C`, the result in [1], in assay [2], in assay [4] and in [5] was inactive. Moreover, the result in assay [3] was Active.

Regarding `CO[C@@H]1[C@@H](OC(N)=O)[C@@H](O)[C@H](Oc2ccc3c(O)c(NC(=O)c4ccc(O)c(CCC(C)C)c4)c(=O)oc3c2C)OC1(C)C`, the IC50 (usually the concentration that inhibits the measured activity by half) in assay [6] (read-out: IC50) was found to be 16 µM; in assay [10] (read-out: IC50) it was 72.3 µM. Further, the values for the Ki in assay [6] (read-out: Ki) and in assay [10] (read-out: Ki) were 3.3 µM and 8.1 µM, respectively. The ΔTm in [7] and in [9] was 5.6 °C in each case. In addition, the values for the dissociation constant Kd in assay [8] and in assay [11] were 2.8 µM and 11.4 µM, respectively.
